From PubChem BioAssay
Hits are enriched below; roughly 2.6% of the tested compounds scored in any of these assays.
ERAP1 HTS inh – human ERAP1 aminopeptidase inhibitors, primary screen, biochemical, single point, plate reader; Endoplasmic reticulum aminopeptidase 1 (Homo sapiens), Q9NZ08; recombinant ERAP1, Leu-AMC fluorescence, 60 min; inhibition, % at 10.7 µM; actives 0.15% (n = 340,000); AID 652197, 2013;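 active means mean replicate inhibition of at least 30%, or all replicates individually reaching that 30% level; inactive means mean below 30% and not every replicate reaching it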;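 further: 0% = neutral control wells and 100% = L-leucinethiol positive control wells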
E-selectin induc – E-selectin induction in HUVECs, primary screen, imaging, HUVEC, immunofluorescence imaging, single point | P16581 | normalized: neutral wells 0, TNF-alpha wells 100 | activation, % at 7.58 µM | actives 0.37% (n = 260,000) | AID 686992, 2013;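 active means mean E-selectin-positive cell signal at least 10% of the positive control, reached in at least 60% of replicates, without over 20% cell loss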
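Test system – human umbilical vein endothelial cells (HUVEC), E-selectin induction · Input – 3,000 HUVEC seeded per well · Buffer or medium – EGM-2, gelatin · Compound dosing – single-point compound dose · Detection – immunofluorescence imaging · Measure – percent E-selectin-positive cells · Controls – TNF-alpha high, DMSO low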
GSIS activator – GLuc luminescence reporter in INS-1E cells, primary screen for activators of glucose-dependent secretion of insulin; activation, % at 16.6 µM; actives 0.61% (n = 370,000); INS-1E GLuc reporter insulin secretion, 2-3 h; AID 743287, 2014;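 active means lowest replicate activation of at least 40%, so every replicate reaches that level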;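 further: 0% = median of neutral control wells and 100% = median of IBMX positive control wells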
CFTR F508del cor – F508del CFTR correction, initial screen, CFBE line, single point. CFBE cells, YFP halide quenching; stimulated with forskolin plus potentiator P3; % fluorescence drop versus neutral controls. AID 720511, 2013. actives 0.36% (n = 350,000). activity (quench increase), % at 7.58 µM;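 active means mean added fluorescence quench of at least 8% versus neutral control, with both replicates also reaching 8%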;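 further: cells transiently co-express mutant CFTR-F508del with the halide-sensitive YFP; corrector assay measuring rescue of mutant channel to the surface after 24 h compound exposure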
DENV2 CPE – inhibitors of DENV2 cytopathic effect, primary screen, cell-based, plate reader, single concentration | DENV2-infected cells, cytopathic effect rescue | CPE inhibition, % at 9.99 µM | actives 1.7% (n = 350,000); in the data active means CPE inhibition above about 20%, passing the limit was not always enough; tested in BHK-21 cells;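 further: 0% = median of neutral control wells and 100% = median of positive control wells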
miR122 inh – miR-122 Renilla sensor signal increase in Huh7, primary screen, miR-122 inhibitor project, cell-based, single point, plate reader; activation (reporter increase), % at 12.5 µM; AID 602342, 2012; actives 0.3% (n = 340,000); Huh7 miR-122 Renilla luciferase sensor, 48 h; neutral wells = 0, positive control = 100;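 active means mean replicate activation score at least 90 and every replicate individually at or above 90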;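 further: higher luciferase means less miR-122 activity so hits act as miR-122 inhibitors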
* = called active by the depositor; / = no result shown; ! = a repeat was not active; [ ] = remark or other dose.

SMILES | ERAP1 HTS inh | E-selectin induc | GSIS activator | CFTR F508del cor | DENV2 CPE | miR122 inh
Cc1noc(C)c1NC(=O)N(C)C[C@@H]1Oc2ccc(NS(=O)(=O)c3cn(C)cn3)cc2C(=O)N([C@H](C)CO)C[C@@H]1C | -4 | -2 | 12 | 1 | -3 | 5[16.7 µM]
CNC(=O)Nc1ccc2nc(C)oc2c1 | -3 | 0 | / | -2 | 1 | /
COc1ccc(NC(=O)Cc2cccc(F)c2)cc1S(=O)(=O)Nc1ccccc1Cl | / | 0 | -13 | -1 | 17 | 332*
CCC(=O)N1C[C@@H](O)COC[C@H]2O[C@H](CC(=O)NCc3ccc(Oc4ccccc4)cc3)CC[C@@H]21 | -1 | 3 | -1 | -1 | 1 | -2[16.7 µM]
O=C(C[C@H]1CC[C@H]2[C@@H](COC[C@@H](O)CN2Cc2ccccc2F)O1)N1CCc2ccccc2C1 | 4 | 0 | -10 | 3 | -8 | -4[16.7 µM]
C[C@H]1CN([C@@H](C)CO)C(=O)Cc2cc(NS(=O)(=O)c3ccc(F)cc3)ccc2O[C@@H]1CN(C)Cc1ccc(Oc2ccccc2)cc1 | -2 | 1 | -6 | -3 | 0 | 11[16.7 µM]
O=C(C[C@H]1C[C@@H]2c3cc(NC(=O)c4ccc5c(c4)OCO5)ccc3O[C@@H]2[C@H](CO)O1)NC1CCCC1 | -1 | 0 | 15 | 1 | -7 | -4[16.7 µM]
C[C@H](O)C#Cc1cnc2c(c1)C(=O)N([C@@H](C)CO)C[C@H](C)[C@@H](CN(C)C(=O)Cc1ccncc1)O2 | -4 | 0 | 11 | 1 | 0 | 1[16.7 µM]
Cc1ccccc1-c1cnc(C(O)c2ccc(F)c(F)c2)[nH]1 (stereo not drawn) | 2 | 0 | -12 | -1 | -7 | 93*
O=C(C[C@H]1CC[C@H]2[C@@H](COC[C@@H](O)CN2C(=O)c2ccccc2)O1)N1CCOCC1 | 1 | 0 | -5 | 0 | 5 | -3[16.7 µM]
Nc1nc(-c2ccc([N+](=O)[O-])cc2)cc(=O)[nH]1 | 0 | / | / | / | 133* | -4
C[C@H]1CN([C@@H](C)CO)C(=O)c2cc(-c3ccccc3)cnc2O[C@@H]1CN(C)Cc1ccc(C(=O)O)cc1 | 1 | 0 | 10 | 4 | 3 | 4[16.7 µM]
C[C@@H]1CN([C@@H](C)CO)C(=O)c2cc(C3=CCCC3)cnc2O[C@@H]1CN(C)Cc1ccc(C(=O)O)cc1 | 1 | 0 | -13 | 0 | 25* | -1[16.7 µM]
N/C(=N\OC(=O)COc1cc(Cl)c(Cl)cc1Cl)c1ccncc1 | 0 | 74* | -11 | 1 | 2 | /
C[C@H](CO)N1C[C@H](C)[C@@H](CN(C)Cc2ccc(Cl)c(Cl)c2)Oc2c(NS(=O)(=O)c3cccs3)cccc2C1=O | 7 | -6 | -22 | 1 | -1 | 95*!
C=CCn1c(SCC(=O)N2CC(C)OC(C)C2)nnc1-c1ccncc1 (stereo not drawn) | 49* | / | 14 | 1 | 7 | /
O=C(NNC1CCN(Cc2ccccc2)CC1)c1ccccc1 | -2 | 0 | 44* | 5 | -4 | -2
CN(C)CC(=O)N1[C@H](C#N)[C@H](c2ccc(C#CC3CCCCC3)cc2)[C@@H]1CO | 2 | 0 | -5 | -2 | 40* | /
CC1CCCCN1C(=O)COC(=O)C1CCN(S(=O)(=O)c2ccc(Cl)c(C(F)(F)F)c2)CC1 (stereo not drawn) | -2 | 1 | 15 | 4 | 27* | -5
COc1ccc(C(C)(C)C)cc1NS(=O)(=O)c1cccc2cccnc12 | 1 | 0 | -5 | -2 | -1 | 117*
CCC(=O)N[C@@H]1C=C[C@H](CC(=O)NCCN2CCCCC2)O[C@@H]1CO | 3 | 0 | -2 | -3 | 3 | /
CCCCCn1c(SC(C)C(C)=O)nc2c1c(=O)[nH]c(=O)n2C (stereo not drawn) | 2 | 0 | 73* | 2 | 15 | -11
O=C(c1ccc2c(c1)OCO2)N1CC(=O)N2[C@H](CO)[C@H](c3ccc(-c4ccccc4)cc3)[C@@H]2C1 | 0 | 1 | -10 | 3 | 49* | /
O=c1[nH]c(CN2CCN(c3ccccc3O)CC2)nc2scc(-c3ccccc3Cl)c12 | -3 | / | 13 | 3 | -3 | -12
C[C@H](CO)N1C[C@H](C)[C@@H](CN(C)C(=O)NC2CCCCC2)Oc2ccc(NC(=O)C3CCCCC3)cc2CC1=O | 1 | -5 | -3 | -2 | -1 | -3[16.7 µM]
C[C@H]1CCCCO[C@H](CN(C)Cc2ccncc2)[C@@H](C)CN([C@@H](C)CO)C(=O)c2cc(NS(=O)(=O)c3ccc(F)cc3)ccc2O1 | -1 | 0 | -8 | -3 | -2 | 10[16.7 µM]
